These results are taken from publication PMC9623456 (RSC Advances, 2022).

≈ marks a conversion by molar mass, not a printed value.

In series [1] the target is HIF-1α prolyl hydroxylase-2 (PHD2). Particulars: PHD2 inhibition; cited from earlier work.
For series [2] the following is noted: Phase 2 trial; cited from earlier work.
In series [3] the test system is mouse embryo cell lines 3T3-L1. Kind of series: MTT assay. Format: cell-based. As to conditions: for IC50: Mus musculus, 3T3-L1, read-out: 3T3-L1 IC50. The method in brief: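 MTT metabolic-activity assay in mouse embryo 3T3-L1 cells exposed to a range of test-compound concentrations. Percent viability was calculated by formula and plotted against concentration in μg ml−1. IC50 was taken from the dose–response curve as the concentration giving 50% growth suppression.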
For orientation: Tetrazolium assays rely on reduction of a dye to a coloured formazan, in cell work by metabolically active cells.

The subject of the next series is 3T3-L1 cells. Kind of series: Scratch wound assay. Format: cell-based, mouse. Particulars: 3T3-L1, 24 hours. A digest of the protocol: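 Scratch assay: 3T3-L1 cells were grown to confluence, then wounded with a pipette tip and treated with test compounds. Wound width was measured at the time of scratching and again after 24 h.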
For a further series, the system named is mice. Kind of series: Acute oral toxicity study. It is filed as in vivo. A digest of the protocol: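 OECD 420 fixed-dose procedure in mice. Animals were dosed orally in stepwise groups at fixed doses of 5, 50, 300 and 2000 mg kg−1. Further groups received higher or lower fixed doses depending on the presence or absence of toxicity or death. Read-outs were clinical signs of toxicity and mortality.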

Another series deals with diabetic rats. Kind of series: Full thickness excision wound model in STZ-nicotinamide diabetic rats. It is filed as in vivo, Wistar male albino rats.

One may read the IC50 as the point on the concentration scale where inhibition reaches its midpoint. Regarding `O=C(O)CNC(=O)c1nc(Cl)c2ccccc2c1O` [FG-2216], the half-inhibitory concentration (IC50) in series [1] was 3.9 µM. Moreover, in series [2], the Fatal outcome is given as “one patient died of hepatic necrosis” and the “Liver enzyme test results” value is reported as “aberrant liver enzyme test results”.

Consider `c1ccc(-c2cc(-c3ccccc3)n(CN(c3ccccc3)c3ccccc3)n2)cc1` [CDPA, N-[(3,5-diphenylpyrazol-1-yl)methyl] -N-phenylaniline], for which the IC50 in series [3] is 132 µg/mL (≈ 328 µM).

For the compound Hyaluronic acid [reference compound], the “3T3-L1 IC50” value in series [3] (MTT assay, 3T3-L1) is 112.59 µg/mL.

For `c1ccc(-c2cc(-c3ccccc3)n(Cn3cccn3)n2)cc1` [CP, 3,5-Diphenyl-1-(pyrazole-1-ylmethyl) pyrazole], the “Activity compared to the positive control hyaluronic acid” value in the series with 3T3-L1 cells is on record as “comparable activity”. Also, in series [3], the IC50 turned out to be 111 µg/mL (≈ 371 µM).

In the case of `c1ccc(-c2cc(-c3ccccc3)n(Cn3ccnc3)n2)cc1` [CI, 1-(Imidazol-1-ylmethyl) −3,5-diphenylpyrazole], the “Acute oral toxicity outcome” value with mice (oral, 2000 mg kg^−1) is recorded as “died”; in the series with mice (oral, 5, 50, and 300 mg kg^−1) it was “no adverse effects or fatality”. In the series on 3T3-L1 cells, the “Activity compared to the positive control hyaluronic acid” value is on record as “comparable activity”. In addition, in series [3], the IC50 turned out to be 107 µg/mL (≈ 355 µM). Besides, the “Wound contraction (%)” value in the series with diabetic rats (High dose 150 mg kg^−1, oral, Day 3) stood at 24.5 ± 0.48 %; in the series on diabetic rats (High dose 150 mg kg^−1, oral, Day 7) it was 31.25 ± 0.39 %; in the series with diabetic rats (High dose 150 mg kg^−1, oral, Day 11), 64.00 ± 0.44 %; in the series on diabetic rats (Low dose 75 mg kg^−1, oral, Day 3), 18.25 ± 0.55 %; in the series on diabetic rats (Low dose 75 mg kg^−1, oral, Day 7), 24.50 ± 0.30 %; in the series with diabetic rats (Low dose 75 mg kg^−1, oral, Day 11), 41.5 ± 0.43 %. Moreover, the “Wound contraction (%)” value with diabetic rats (Low dose 75 mg kg^−1, oral, Day 15) was 55.77 ± 0.42 %. Also, in the series on diabetic rats (oral, diabetic rats), the “Wound healing in rats” value is “improved wound healing”.
